# Experimental data gathered from unrelated publications.
# Protocols differ between the studies behind these lines.
# RET: Proto-oncogene tyrosine-protein kinase receptor Ret (RET, Homo sapiens, UniProt P07949)
# RET V804M: Proto-oncogene tyrosine-protein kinase receptor Ret (RET, Homo sapiens, UniProt P07949, V804M)
# RET M918T: Proto-oncogene tyrosine-protein kinase receptor Ret (RET, Homo sapiens, UniProt P07949, M918T)
# RET V804L: Proto-oncogene tyrosine-protein kinase receptor Ret (RET, Homo sapiens, UniProt P07949, V804L)
SMILES,target,effect on,technique,concentration,remaining binding [%]
C[C@@H](c1ccc(-n2cnc3c(N)ncnc32)cc1)N1CCc2nn(C)c(Cc3ccccc3)c2C1=O,RET,binding,competition with immobilised ligand,0.1 µM,81
Nc1ncc2c(n1)-c1c([nH]c3ccc(C#CC4CC4)cc13)CCCC2,RET V804M,binding,competition with immobilised ligand,1 µM,100
O=C(c1ccc(Nc2ncc(Cl)c(-c3cc4ccccc4s3)n2)cc1)N1CCC(N2CCCC2)CC1,RET M918T,binding,competition with immobilised ligand,1 µM,13
CO[C@@H](C)c1c(Nc2ccc([C@@H](N(C)C(=O)C3CCS(=O)(=O)CC3)C(F)(F)F)cc2)cnc2cc(Cl)nn12,RET,cell-free assay,competition with immobilised ligand,1 µM,91
CC(C)(C)c1ccc(-c2nc(CBr)nn2-c2cccc(O)c2)cc1,RET,cell-free assay,competition with immobilised ligand,10 µM,93
O=C(c1ccc(Nc2nccc(-c3cc4ccccc4s3)n2)cc1)N1CCC(N2CCCC2)CC1,RET M918T,binding,competition with immobilised ligand,1 µM,83
O=C(NCC1CCOCC1)c1n[nH]cc1NC(=O)c1c(F)cccc1F,RET,binding,competition with immobilised ligand,1 µM,98
Cc1cnc(Nc2ccc(C(=O)N3CCC(N4CCCC4)CC3)cc2)nc1-c1cc2ccccc2s1,RET,binding,competition with immobilised ligand,1 µM,12
C[C@@H]1CCN(c2nccc(-c3cnn4ncccc34)n2)C1,RET V804L,binding,,1 µM,100
c1cncc(-c2cccc(Nc3nccc(NC4CCCCC4)n3)c2)c1,RET,binding,competition with immobilised ligand,10 µM,14
Cc1cc(-n2nc(Cc3cc(F)cc(C(F)(F)F)c3)nc2C)ccc1C(N)=O,RET,cell-free assay,competition with immobilised ligand,1 µM,96
COc1ncc2cc3ccccc3nc2c1C#N,RET V804L,cell-free assay,competition with immobilised ligand,5 µM,94
O=C(Nc1c[nH]nc1C(=O)NC1CCNCC1)c1cc(F)cc(F)c1,RET V804L,binding,competition with immobilised ligand,1 µM,100
CN1CCN(c2ccc(Nc3nccc(-c4cccc([N+](=O)[O-])c4)n3)cc2C(F)(F)F)CC1,RET V804L,binding,,10 µM,41
CN(C)c1nccc(-c2cnn3ncccc23)n1,RET,binding,,1 µM,91
O=C(NCCCN1CCOCC1)c1ccc(Nc2ncc(Cl)c(-c3ccc(Cl)s3)n2)cc1,RET V804M,binding,competition with immobilised ligand,1 µM,15
Cc1nc(Cc2cccc(C(F)(F)F)c2)sc1-c1ccc(C(N)=O)nc1,RET V804L,cell-free assay,competition with immobilised ligand,1 µM,86
CN(C)c1nccc(-c2cnc3ncccn23)n1,RET,binding,,1 µM,91
COc1cnc(Nc2cccc(S(N)(=O)=O)c2)nc1N1CCN(c2ccccc2)CC1,RET,binding,competition with immobilised ligand,1 µM,64
C[C@@H]1CN(c2ccc3ncc(-c4ccc5[nH]nc(C6CC6)c5c4)n3n2)C[C@H](C)O1,RET,binding,competition with immobilised ligand,0.5 µM,61
CC1CCCN1c1nccc(-c2cnn3ncccc23)n1 (stereo not shown),RET M918T,binding,,1 µM,89
CCN1CCN(Cc2ccc(C(=O)Nc3ccc(C)c(Oc4ccc5c(c4)CC(=O)N5)c3)cc2C(F)(F)F)CC1,RET V804L,binding,competition with immobilised ligand,1 µM,99
Cc1cnn2ncc(-c3ccnc(N(C)C)n3)c2c1,RET M918T,binding,,1 µM,100
O=C(N1CCS(=O)(=O)CC1)N1C[C@H](c2ccc(OC(F)(F)F)cc2)C[C@H](c2nc(C3CC3)no2)C1,RET M918T,cell-free assay,competition with immobilised ligand,1 µM,92
N[C@@H]1CCN(c2nccc(-c3cnn4ncccc34)n2)C1,RET V804M,binding,,1 µM,99
CNC(=O)[C@@H]1CC[C@@H](n2c(-c3ccc4cnccc4c3)nc3ccc(C(=O)NCc4cccc(C(N)=O)c4)cc32)C1,RET V804L,binding,competition with immobilised ligand,1 µM,94
O=C(N[C@H]1CCCCC/C=C\C2C[C@@]2(C(=O)O)NC(=O)[C@@H]2C[C@@H](Oc3ccncc3)CN2C1=O)OC1CCCC1 (stereo partly shown),RET V804M,binding,competition with immobilised ligand,1 µM,100
F[C@@H]1CCN(c2nccc(-c3cnn4ncccc34)n2)C1,RET V804M,binding,,1 µM,72
O=C(NCCCN1CCOCC1)c1ccc(Nc2nccc(-c3cc4ccccc4s3)n2)cc1,RET V804L,binding,competition with immobilised ligand,1 µM,100
CN1CCN(c2ccc(Nc3nccc(-c4ccccc4)n3)cc2C(F)(F)F)CC1,RET V804M,binding,,10 µM,48
O=C(c1ccc(Nc2ncc(Cl)c(-c3ccc(Cl)s3)n2)cc1)N1CCC(N2CCCC2)CC1,RET V804L,binding,competition with immobilised ligand,1 µM,10
Cc1nccc(COC(=O)N2C[C@@H]3[C@@H](CNC(=O)c4ccc5[nH]nnc5c4)[C@@H]3C2)n1,RET M918T,cell-free assay,competition with immobilised ligand,1 µM,100
COc1cnc(Nc2cccc(S(N)(=O)=O)c2)nc1N1CCN(c2ccccc2)C(=O)C1,RET,binding,competition with immobilised ligand,1 µM,90
Cn1nc(C(F)(F)F)cc1-c1cnc(N2CCc3cc(S(=O)(=O)Nc4c(F)cc(Cl)cc4F)cc(N4CCCC4=O)c32)nc1,RET V804M,cell-free assay,competition with immobilised ligand,1 µM,98
C=CC(=O)N1CCC(C(=O)NCC(=O)N2CCN(c3nc(-c4cnc(N)nc4C(F)F)nc(N4CCOCC4)n3)CC2)CC1,RET V804L,binding,competition with immobilised ligand,1 µM,100
CN(c1nccc(-c2cnn3ncccc23)n1)C1CC1,RET,binding,,1 µM,84
CNC(=O)Nc1ccc2c(c1)CC[C@@]21OC(=O)N(CC(=O)N(Cc2ccc(F)cc2)[C@@H](C)C(F)(F)F)C1=O,RET V804M,cell-free assay,competition with immobilised ligand,1 µM,98
